Sampled rows, rich in hits. Any-hit rate of the full collection: about 4.8%.
NLRP3 yeast inh: inhibitors of NALP3 inflammasome in yeast. inhibition, % at 10 µM. Yeast reconstituted NLRP3/ASC/caspase-1, beta-gal luminescence, 24 h. actives 0.39% (n = 330,000);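 active means inhibition of 50% or more; inactive means inhibition below 50%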;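 further: plate controls were induced DMSO wells for no effect and uninduced yeast grown without galactose for full effect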
UCH37 DUB inh: human UCH37 deubiquitinating enzyme inhibition; AID 588478; purified proteasome/UCH37, Ub-AMC cleavage fluorescence; actives 0.33% (n = 330,000); inhibition, % (no concentration beside the values); Q9Y5K5;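 active means mean inhibition over replicate wells above about 20%, limit read from the data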;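 further: 0% = compound-free wells with enzyme and 100% = wells lacking proteasome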
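Reagent: Ub-AMC substrate; assay system: Proteasome-associated human UCH37 deubiquitinase; controls: no-proteasome and no-compound wells; read-out: % inhibition of Ub-AMC cleavage fluorescence; timing: 30 min preincubation with enzyme, 25 min cleavage at room temperature; signal: AMC fluorescence from Ub-AMC cleavage, excitation 355 nm, emission 460 nm; buffer or medium: Tris-HCl pH 7.4 plus ovalbumin, ATP-MgCl2, DTT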
NALP1 yeast inh: NALP1 inhibition. S. cerevisiae NALP1/ASC/caspase-1 growth, X-gal OD620, 72 h. inhibition, % at 10 µM. actives 0.61% (n = 280,000). AID 2071; in the data active means inhibition mostly above about 24%, no sharp cut-off; inactive means mostly below about 32%
ALR H2O2 inh: blocks human ALR sulfhydryl oxidase activity; inhibition, % (concentration not given with the values); purified ALR, DTT oxidation, H2O2 HRP-luminol luminescence; P55789; actives 3.8% (n = 290,000);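 active means mean replicate inhibition above about 79%, with every replicate also reaching it, limit read from the data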
Calb FLC: affects C. albicans growth with fluconazole. AID 1979. actives 0.57% (n = 300,000). C. albicans CaCi-2 + fluconazole, Alamar Blue growth, 48 h. growth inhibition, % (concentration not given with the values);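 active means growth inhibition above about 58% in most replicates, limit read from the data, passing the limit was not always enough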;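 further: all wells also contain fluconazole at 8 µg/ml as a sub-toxic cotreatment; 0% = median of DMSO wells and 100% = median of geldanamycin control wells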
ATG4B inh: inhibitors of human ATG4B cysteine protease | Q9Y4P1 | ATG4B cleavage of LC3-PLA2, NBD-HPC fluorescence, 1 h | inhibition, % at 8.33 µM | actives 0.51% (n = 340,000) | AID 504462; in the data active means inhibition above about 40%
Target sequence (Q9Y4P1 whole entry, looked up): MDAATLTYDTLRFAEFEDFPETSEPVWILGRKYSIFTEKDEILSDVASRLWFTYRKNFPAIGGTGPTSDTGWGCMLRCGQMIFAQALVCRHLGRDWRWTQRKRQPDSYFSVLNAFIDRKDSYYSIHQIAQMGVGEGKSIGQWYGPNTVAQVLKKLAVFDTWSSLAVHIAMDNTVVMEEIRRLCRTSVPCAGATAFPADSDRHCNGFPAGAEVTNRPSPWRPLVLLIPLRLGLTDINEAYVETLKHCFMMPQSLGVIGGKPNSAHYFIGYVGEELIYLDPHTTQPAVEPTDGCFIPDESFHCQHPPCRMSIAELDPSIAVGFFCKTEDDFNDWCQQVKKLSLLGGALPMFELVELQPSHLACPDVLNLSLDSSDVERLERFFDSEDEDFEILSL
* = called active by the depositor.

For CCOCCCNC(=O)CCCn1nc(C)n2c(cc3sccc32)c1=O the results were NLRP3 yeast inh 18, UCH37 DUB inh 2, NALP1 yeast inh 12, Calb FLC 1 and ATG4B inh -6.
For Cc1nc([N+](=O)[O-])c(Sc2nc3ccccc3[nH]2)n1Cc1ccccc1 the results were NLRP3 yeast inh 3, UCH37 DUB inh 8, NALP1 yeast inh 12, ALR H2O2 inh 42, Calb FLC 1 and ATG4B inh -4.
`COc1ccc(NC2CCCN(C(=O)c3cccnc3SC)C2)cc1OC` (centres undefined) gave NLRP3 yeast inh 5, UCH37 DUB inh 4, NALP1 yeast inh 11, ALR H2O2 inh 100*, Calb FLC 13 and ATG4B inh -6.
For N#CCC(=O)Nc1nc(-c2ccc3c(c2)OCCO3)cs1 the results were NLRP3 yeast inh 10, UCH37 DUB inh 5, NALP1 yeast inh 13, ALR H2O2 inh 100*, Calb FLC -5 and ATG4B inh -1.
O=C1CCCCN1CCCC(=O)N1CCCC(Nc2ccccc2)C1 (centres undefined) was read as NLRP3 yeast inh 16, UCH37 DUB inh 2, NALP1 yeast inh -2, ALR H2O2 inh 99*, Calb FLC -2 and ATG4B inh 4.
Screening COc1cc(C2N(c3ccccc3)CCN2c2ccccc2)ccc1OC(C)=O returned NLRP3 yeast inh -1, UCH37 DUB inh 1, NALP1 yeast inh 4, ALR H2O2 inh 94*, Calb FLC -8 and ATG4B inh -6.
CC(C)OC(=O)C(=O)NNc1ccccc1 was read as NLRP3 yeast inh 14, UCH37 DUB inh 1, NALP1 yeast inh 37, ALR H2O2 inh 100*, Calb FLC 129* and ATG4B inh -1.
`O=C(CSc1ncnc2ccccc12)Nc1ccc2c(c1)OCO2` gave NLRP3 yeast inh 36, UCH37 DUB inh 8, ALR H2O2 inh 98*, Calb FLC 8 and ATG4B inh -6.
For CN(C)c1ccc(/C=C(\NC(=O)c2ccccc2)C(=O)NCCN2CCOCC2)cc1 the results were NLRP3 yeast inh 20, UCH37 DUB inh 16, NALP1 yeast inh 3, Calb FLC 1 and ATG4B inh -6.
For O=C(NNC(=S)NC(=O)c1cccc([N+](=O)[O-])c1)c1ccc(O)cc1 the results were NLRP3 yeast inh -7, UCH37 DUB inh 6, NALP1 yeast inh -10, ALR H2O2 inh 88*, Calb FLC 30 and ATG4B inh -12.
Screening COc1ccc(S(=O)(=O)Nc2c(C(=O)O)[nH]c3ccccc23)cc1 returned NLRP3 yeast inh 12, UCH37 DUB inh -3, NALP1 yeast inh 14, ALR H2O2 inh 91* and ATG4B inh -3.
CCCC1S/C(=N/N=Cc2cccs2)NC1=O (centres undefined) was read as UCH37 DUB inh 8.
For CC(=O)N/C(=C\c1ccccc1)C(=O)Nc1ccc(O)cc1 the results were NLRP3 yeast inh 11, UCH37 DUB inh 0, NALP1 yeast inh 1, ALR H2O2 inh 99*, Calb FLC 30 and ATG4B inh -13.
For COc1ccc(C=NOCC(=O)OCC(=O)N(C)c2ccccc2)cc1 the results were UCH37 DUB inh 2.
`O=[N+]([O-])c1ccc(-c2ccc(C=NNc3nc(N4CCCC4)nc(N4CCCC4)n3)o2)cc1` gave UCH37 DUB inh 0.
Screening CN1c2ccsc2C(=NNc2ccccc2)CS1(=O)=O returned UCH37 DUB inh 4.
Screening COc1ccc(CC(=O)ON=C(N)c2ccc(Br)cc2)cc1OC returned UCH37 DUB inh 0.
Screening Cc1cc(C)cc(NC(=O)c2cnn(-c3ccccc3)c2C2CCNCC2)c1 returned NLRP3 yeast inh 18, UCH37 DUB inh 4, NALP1 yeast inh 23*, ALR H2O2 inh -3, Calb FLC 3 and ATG4B inh 5.
`COc1cccc(-c2nc(CS(=O)CC(=O)NCc3ccccc3)c(C)o2)c1` (centres undefined) gave NLRP3 yeast inh 14, UCH37 DUB inh 5, NALP1 yeast inh -2, ALR H2O2 inh 100*, Calb FLC 2 and ATG4B inh 6.
COc1cc(C=NNC(=O)c2ccncc2)c([N+](=O)[O-])cc1OC was read as UCH37 DUB inh 9.
